Drug metabolism, inhibition and Stability data for two molecules are collected here from ChEMBL document CHEMBL3785029, “Synthesis and Characterization of Fatty Acid Conjugates of Niacin and Salicylic Acid” (J Med Chem, 2016).

The test system of one data set is Brain. In words: Drug metabolism in Sprague-Dawley rat brain assessed as salicyluric acid formation at 300 mg/kg, po administered for 7 days measured 4 hrs post dose on day 7. The note with it: in vivo. Type of data set: ADME, organism-based. Summed up:
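Male Sprague Dawley rats, groups of 4, dosed orally at 300 mg/kg once daily for 14 days. Animals killed on days 1, 3, 7 and 14, with plasma, brain, epididymal fat, liver and muscle taken 4 hr after dosing. Parent, salicylic acid and salicyluric acid were measured.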

Data set [1] concerns the target T1, Fatty-acid amide hydrolase 1 (Rattus norvegicus, UniProt P97612).
T1 sequence (P97612 whole entry): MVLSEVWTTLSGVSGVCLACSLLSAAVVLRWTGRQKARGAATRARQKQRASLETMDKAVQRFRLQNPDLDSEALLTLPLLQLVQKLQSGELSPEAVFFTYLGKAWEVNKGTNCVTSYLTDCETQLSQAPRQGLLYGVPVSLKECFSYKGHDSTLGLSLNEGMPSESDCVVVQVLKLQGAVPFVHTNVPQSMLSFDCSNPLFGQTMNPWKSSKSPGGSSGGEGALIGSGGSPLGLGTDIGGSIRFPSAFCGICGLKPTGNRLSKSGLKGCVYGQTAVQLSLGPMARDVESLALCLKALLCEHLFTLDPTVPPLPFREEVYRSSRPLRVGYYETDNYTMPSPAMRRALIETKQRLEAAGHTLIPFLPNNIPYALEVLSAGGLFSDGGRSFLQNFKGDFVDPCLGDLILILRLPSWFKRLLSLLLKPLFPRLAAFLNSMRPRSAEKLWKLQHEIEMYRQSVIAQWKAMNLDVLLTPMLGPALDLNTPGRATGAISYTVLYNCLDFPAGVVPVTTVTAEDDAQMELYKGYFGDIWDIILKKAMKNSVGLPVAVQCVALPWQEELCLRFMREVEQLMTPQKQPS
In words: Drug metabolism in rat liver lysate assessed as FAAH-mediated compound hydrolysis at 5 uM by LC-MS-MS analysis. The class given is ADME, tissue-based. Summed up: (§1)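 Rat liver lysate, 3 mg/mL final, in 50 mM HEPES / 1 mM EDTA buffer, pre-equilibrated 20 min at 37 °C; reaction started by adding compound in DMSO; incubated at 37 °C and loss of starting material monitored by LC/MS/MS; FAAH inhibitor PF-3845 added where indicated.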

In data set [2] the target is T1, Fatty-acid amide hydrolase 1. Briefly: Drug metabolism in rat liver lysate assessed as FAAH-mediated compound hydrolysis at 5 uM by LC-MS-MS analysis in the presence of PF3845. Type of data set: ADME, tissue-based. Summed up: as §1
For data set [3], the system named is Plasma. Briefly: Drug metabolism in Sprague-Dawley rat plasma assessed as (4Z,7Z,10Z,13Z,16Z,19Z)-N-(2-aminoethyl)docosa-4,7,10,13,16,19-hexaenamide formation at 300 mg/kg, po measured up to 24 hrs post dose. The note with it: in vivo.
In data set [4] the test system is Plasma. Briefly: Drug metabolism in Sprague-Dawley rat plasma assessed as nicotinuric acid levels at 100 mg/kg, po administered as single dose after 6 hrs by LC/MS/MS analysis. Type of data set: ADME, organism-based. The note with it: in vivo. Summed up: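 Single oral dose to Sprague Dawley rats; plasma collected at 0.25, 0.5, 1, 2, 4 and 6 hr; analytes in plasma quantified by LC/MS/MS.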

Data set [5] concerns Plasma. In words: Drug metabolism in Sprague-Dawley rat plasma assessed as niacin formation at 300 mg/kg, qd administered through oral gavage for 7 days measured 2 hrs post last dose by LC/MS/MS analysis. Type of data set: ADME, organism-based. The settings on record: in vivo, BLD = below limit of detection.
The next data set has as its system Liver. In words: Drug metabolism in Sprague-Dawley rat liver assessed as linker EPA metabolite (5Z,8Z,11Z,14Z,17Z)-N-(2-aminoethyl)icosa-5,8,11,14,17-pentaenamide formation at 300 mg/kg, qd administered through oral gavage for 7 days measured 2 hrs post last dose by LC/MS/MS analysis. The settings on record: in vivo. Type of data set: ADME, organism-based.
The next data set deals with Mus musculus. Briefly: Inhibition of PCSK9 levels in po dosed ApoE*3-Leiden mouse plasma administered for 16 weeks. Type of data set: functional, organism-based. The procedure, abridged: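 Transgenic ApoE*3-Leiden mice on high-cholesterol Western-type diet dosed over 16 weeks; plasma PCSK9, total cholesterol, triglycerides and lipoprotein profile (VLDL, LDL) assessed at study end.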

The subject of data set [6] is Plasma. In words: Metabolic stability in human plasma at 5 uM up to 2 hrs by LC-MS-MS analysis. Type of data set: ADME, cell-free. Summed up:
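Plasma from each species diluted to 50% with 0.05 M PBS pH 7.4 and prewarmed to 37 °C; compound added at 5 µM final (from DMSO stock diluted in MeOH); triplicate incubations at 37 °C, sampled at 0, 30, 60, 120 min, quenched with acetonitrile containing internal standard, centrifuged, analysed by LC/MS/MS.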

Data set [7] deals with T2, Sterol regulatory element-binding protein 2 (Homo sapiens) (UniProt Q12772).
T2 sequence (whole entry): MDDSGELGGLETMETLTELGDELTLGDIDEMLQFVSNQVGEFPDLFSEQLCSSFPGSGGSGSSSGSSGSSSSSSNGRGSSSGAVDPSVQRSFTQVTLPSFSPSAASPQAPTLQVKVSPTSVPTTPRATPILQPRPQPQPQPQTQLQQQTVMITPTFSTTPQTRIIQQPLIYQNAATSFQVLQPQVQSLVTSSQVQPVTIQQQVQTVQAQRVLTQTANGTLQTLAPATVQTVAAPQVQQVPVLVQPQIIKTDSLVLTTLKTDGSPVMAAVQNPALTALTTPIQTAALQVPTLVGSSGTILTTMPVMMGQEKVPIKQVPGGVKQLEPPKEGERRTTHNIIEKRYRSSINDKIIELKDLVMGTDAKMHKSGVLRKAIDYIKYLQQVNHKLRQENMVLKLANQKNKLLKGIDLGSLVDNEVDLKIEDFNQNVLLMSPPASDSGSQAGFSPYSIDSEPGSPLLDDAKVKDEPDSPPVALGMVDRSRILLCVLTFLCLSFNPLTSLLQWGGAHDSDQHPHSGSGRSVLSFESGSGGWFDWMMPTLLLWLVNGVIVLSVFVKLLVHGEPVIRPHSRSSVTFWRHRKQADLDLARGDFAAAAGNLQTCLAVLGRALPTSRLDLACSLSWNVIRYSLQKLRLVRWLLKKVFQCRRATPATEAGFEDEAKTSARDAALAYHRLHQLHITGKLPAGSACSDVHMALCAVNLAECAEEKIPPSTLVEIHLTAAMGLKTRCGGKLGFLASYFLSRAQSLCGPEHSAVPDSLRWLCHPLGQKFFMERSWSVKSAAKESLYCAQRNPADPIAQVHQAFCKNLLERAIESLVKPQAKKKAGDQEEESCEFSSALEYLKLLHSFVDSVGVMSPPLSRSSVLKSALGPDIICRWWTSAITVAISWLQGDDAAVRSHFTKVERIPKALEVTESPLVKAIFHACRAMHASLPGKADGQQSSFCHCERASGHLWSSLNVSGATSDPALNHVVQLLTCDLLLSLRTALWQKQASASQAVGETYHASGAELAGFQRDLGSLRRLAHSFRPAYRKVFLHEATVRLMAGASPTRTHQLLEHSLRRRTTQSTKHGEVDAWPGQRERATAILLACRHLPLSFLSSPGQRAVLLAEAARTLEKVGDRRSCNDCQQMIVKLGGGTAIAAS
In words: Inhibition of SREBP2 maturation in human HepG2 cells at 25 to 50 uM after overnight incubation by immunoblot analysis. The class given is cell-based. Summed up:
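Human HepG2 cells incubated with compound (25 and 50 µM), alone or together with 10 µM atorvastatin; mature SREBP-2 protein level assessed.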
A general note: Immunoblotting shows a protein as a band on a membrane.

Calls of active or inactive are those of the source. The rule behind the calls is not given here. Bounds are passed on as bounds.

In the case of `CC/C=C\C/C=C\C/C=C\C/C=C\C/C=C\C/C=C\CCC(=O)NCCNC(=O)c1ccccc1O` [EDASALONEXENT], the Drug metabolism in the data set with Brain is on record as 114.43 ng/g; in data set [1], “metabolite_detected”; in [2] it was “metabolite_notdetected”; in the data set with Plasma [3], “metabolite_notdetected”.
For the molecule `CC/C=C\C/C=C\C/C=C\C/C=C\C/C=C\CCCC(=O)NCCNC(=O)c1cccnc1`, the Drug metabolism with Plasma [4] was more than 200 ng/mL; with Plasma [5] it was “BLD”; in the data set with Liver, 8.7 ng/g; in data set [1] (TDE = time-dependent effect), “tde”; in [2], “metabolite_notdetected”. For the same molecule, the inhibition result in the data set with Mus musculus is “Active”. For the same molecule, in the data set on Plasma [6], the Stability result was “Stable”. In addition, in data set [7], the inhibition result was “Dose-dependent effect”.
